High-throughput results (PubChem)
In the library only some 4.6% were active in any assay of this set; here they are far more common.
TAAR1 antagonist = human TAAR1 antagonists, primary screen, Fluo-8 calcium fluorescence, CHO RD-HGA16 cells; inhibition, % at 3 µM; antagonist; AID 624466, 2012; 1.5% of 360,000 active;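 active = inhibition above a per-plate cutoff, the mean inhibition of test compounds on that plate plus 3 SD, cut at about 49% in these data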;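 note: 0% = DMSO plus EC80 beta-PEA response and 100% = DMSO alone without agonist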
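System: RD-HGA16 CHO cells with stable hTAAR1 and Gα16 | Probe or stimulus: EC80 β-phenethylamine stimulus | Dosing: 3 µM, single point | Times: Dye loading 75 min at 37 °C, then 30 min room temperature | Measured by: Fluo-8 calcium-sensitive fluorescence | Read-out basis: % inhibition of agonist calcium response | Replicates: n of 1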
TAAR1 ag = human TAAR1 agonists, primary screen, Fluo-8 calcium fluorescence, CHO RD-HGA16 cells | Trace amine-associated receptor 1 (Homo sapiens), Q96RJ0 | vehicle wells 0%, saturating PEA agonist 100% | activation, % at 3 µM | 0.99% of 360,000 active;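 active = activation above the mean activation of all test compounds in the run plus 3 SD, cut at about 38% in these data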
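Assay system: CHO-derived RD-HGA16 cells with stable Gα16 and human TAAR1; timing: 17-24 h seeding, 75 min 37 °C dye, 30 min RT; read-out: % activation from peak over basal fluorescence ratio, DMSO-to-PEA scaled; measured by: kinetic Fluo-8 calcium fluorescence; benchmarks: low control DMSO, high control PEA (EC100); doses: 3 µM single concentration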
OX1R antag-1 = OX1R (HCRTR1) antagonists, primary screen, fluorescence, CHO/OX1R cells, Fluo-8 calcium, orexin A. 0.43% of 330,000 active. Fluo-8 calcium fluorescence. Orexin/Hypocretin receptor type 1 (Homo sapiens), O43613. inhibition, % at 5 µM. AID 434989, 2010;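 active = inhibition above its plate's threshold, mean inhibition of all tested compounds on the plate plus 3 SD, cut at about 37% in these data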;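 note: 0% = orexin A challenge wells and 100% = SB-334867-A antagonist wells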
Target sequence (O43613 whole entry, looked up): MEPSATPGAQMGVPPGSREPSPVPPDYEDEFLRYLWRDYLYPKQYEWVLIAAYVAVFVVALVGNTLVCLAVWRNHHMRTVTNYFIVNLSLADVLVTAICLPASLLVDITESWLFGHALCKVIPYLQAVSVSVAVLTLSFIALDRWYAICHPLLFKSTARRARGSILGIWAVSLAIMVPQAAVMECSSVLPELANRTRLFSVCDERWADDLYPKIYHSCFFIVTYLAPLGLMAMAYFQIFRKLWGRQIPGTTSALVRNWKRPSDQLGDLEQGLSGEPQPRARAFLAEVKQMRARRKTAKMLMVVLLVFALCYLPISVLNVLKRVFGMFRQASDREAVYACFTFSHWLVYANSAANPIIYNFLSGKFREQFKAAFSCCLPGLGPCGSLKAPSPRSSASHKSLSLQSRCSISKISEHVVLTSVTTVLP
GPR7 antagonist = GPR7 receptor antagonists, primary screen, cell-based, fluorescence, single concentration | GPR7-expressing cells, fluorescence antagonist assay | inhibition, % at 4.4 µM | 1.1% of 290,000 active; in the data active = inhibition above about 16%, passing the limit was not always enough;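 note: cells stimulated with the agonist NPW; 0% = agonist with vehicle and 100% = vehicle without agonist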
OX1R antag-2 = antagonists of human orexin 1 receptor (OX1R); 1.8% of 330,000 active; inhibition, % at 6.6 µM; Orexin/Hypocretin receptor type 1 (Homo sapiens), O43613; OX1R-expressing cells, FRET antagonist read-out; AID 485270, 2010; in the data active = inhibition mostly above about 38%, no sharp cut-off; inactive = mostly below about 40%;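 note: 0% = agonist challenge alone and 100% = reference antagonist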
CHO parental Ca = ATP-evoked calcium signal inhibitors, parental CHO, primary screen, counter-screen for OX1R antagonist project, cell-based, fluorescence, Fluo-8 calcium dye | parental CHO-K1, ATP-induced calcium, Fluo-8 fluorescence | inhibition, % at 5.6 µM | 0.63% of 330,000 active;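 active = inhibition above that plate's mean sample inhibition plus 3 SD, cut at about 26% in these data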;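 note: 0% = ATP-challenged DMSO wells and 100% = DMSO wells without ATP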
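Assay system: parental CHO cells; Read-out basis: percent inhibition of ATP-evoked calcium rise, normalized to controls; Benchmarks: ATP and no-ATP DMSO wells; Compound dosing: single nominal dose of 5.6 µM per compound; Signal: Fluo-8 calcium dye fluorescence; Also added: ATP as calcium-mobilizing challenge; Repeats: singlicate.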
Numbers without * were called inactive; · = no result shown.

SMILES	TAAR1 antagonist	TAAR1 ag	OX1R antag-1	GPR7 antagonist	OX1R antag-2	CHO parental Ca
O=C(Cc1ccccc1)Nc1ccc(N2CCOCC2)cc1	8	4	-8	20	8	5
CCCOc1ccc(C(=O)CCC(=O)NNC(=O)Cn2nc(C)cc2C)cc1	-31	4	-10	·	13	-4
O=C(Nc1ccc2oc(-c3cccnc3)nc2c1)c1cccnc1	12	9	-38	-8	24	3
CCCCCC[n+]1ccccc1/C=C/c1ccc(N(C)C)cc1	70*	30	·	·	·	·
CCOC(=O)[C@H]1[C@H]2COc3cc(OC)ccc3[C@@H]2N2C(=O)CN(Cc3ccc(OC)cc3)C(=O)[C@@]12C	17	6	-42	·	2	-20
Cn1c(Cn2c(=O)sc3ccccc32)nnc1SCc1ccccc1F	9	-1	-15	-9	13	43*
Cc1ccc(NC(=O)CN(C)C(=O)c2ccc(Cl)nc2)cc1	-12	2	-28	-2	10	-2
O=C(COC(=O)/C=C/c1ccccc1)Nc1nnc(-c2ccccc2)o1	3	-1	-3	·	21	5
Cc1oc(-c2cccs2)nc1CN1CCN(CC(C)C)C(CCO)C1 (centres undefined)	-5	-2	-30	-12	8	-15
Nc1ccc(CCCC(=O)NCc2cccnc2)cc1	-4	1	·	·	·	·
O=C(Nc1ccc2nc(-c3cccs3)[nH]c2c1)c1ccco1	10	3	-4	-9	24	-10
O=C(NCc1cccc(C(F)(F)F)c1)c1cc(Cl)cc(Cl)c1	-6	9	-33	1	42*	-22
CC(C)NS(=O)(=O)c1cccc2nsnc12	-11	3	-7	-12	72*	-4
Cc1cc([N+](=O)[O-])cc2ncccc12	6	-1	0	-4	69*	6
O=C(CN1CCN(c2cccc(Cl)c2)CC1)NCc1ccccc1	-14	0	-29	-3	5	-17
CCN(CC(=O)Nc1ccc(OC)cc1)CC(=O)N1CC(=O)Nc2ccccc21	-1	0	-10	·	1	-14
O=C(Nc1ccccc1C(F)(F)F)c1cc(-c2cccc(O)c2)on1	16	7	3	-11	9	51*
O=C(CCC1CCCC1)NNC(=O)c1ccc(F)cc1	-1	3	-18	·	10	-7
CCOC(=O)Cc1csc(SCC(=O)Nc2cc(Cl)ccc2Oc2ccccc2)n1	88*	17	61*	6	54	62*
CCc1nnc(N/N=C/c2c(F)cccc2Cl)n1N	-14	0	-5	-16	71*	-6
O=C(COC(=O)c1cc([N+](=O)[O-])ccc1N1CCOCC1)Nc1ccc(Cl)cc1	14	2	-14	0	52*	-1
COc1ccc(N2CCN(C(=O)c3ccc(NS(=O)(=O)c4ccc(F)c(F)c4)cc3)CC2)cc1	-5	5	14	9	15	40*
COc1cc2ccccc2cc1C(=O)Nc1cc(C)ccn1	14	-2	-15	-8	53*	-24
O=C(Nc1ccc(Cl)cc1)c1nc[nH]c1C(=O)NCCCCNC(=O)c1[nH]cnc1C(=O)Nc1ccc(Cl)cc1	52*	13	-10	·	6	13
COc1ccc(-c2cc(C(=O)Nc3cc(OC)cc(C(=O)Nc4cccc(C(F)(F)F)c4)c3)[nH]n2)cc1	55*	10	22	·	20	32*
SMILES	TAAR1 antagonist	TAAR1 ag	OX1R antag-1	GPR7 antagonist	OX1R antag-2	CHO parental Ca
Cc1ccc2nc(/C(C#N)=C\c3ccc(N4CCOCC4)o3)[nH]c2c1	21	43*	-2	-16	25	-1
COc1ccc(N(C(=O)c2snc(C(N)=O)c2N)C(C(=O)NCc2ccccc2)c2ccc(O)cc2)cc1OC (centres undefined)	-12	0	·	-1	·	·
COc1ccc(Oc2cccc3c2S(=O)(=O)N(C2CC2)C[C@@H](COCc2ccccc2)O3)cc1	9	-1	·	·	·	·
COc1ccc(C(=O)NNC(=O)CSc2nnc(COc3ccc4ccccc4c3)n2C)cc1	-2	44*	-10	5	11	2
O=C(COc1ncnc2scc(-c3ccccc3)c12)NC1CCCc2ccccc21 (centres undefined)	-9	1	8	-16	73*	-9
O=C1C2CC=CCC2C(=O)N1c1ccc(N2CCN(c3ccccn3)CC2)c([N+](=O)[O-])c1 (centres undefined)	13	9	27	2	42	46*
COc1cc2nc(CN3CCN(S(=O)(=O)c4ccccc4[N+](=O)[O-])CC3)[nH]c(=O)c2cc1OC	2	3	·	·	·	·
Cc1[nH]c2ccccc2c1CCNC(=O)c1ccc2c(c1[N+](=O)[O-])C(=O)c1ccccc1C2=O	12	-3	-8	-7	71*	-6
CCOC(=O)c1nn(-c2ccccc2)c(C(=O)OCC)c1N	-6	13	-5	-8	-4	-15
C=C1CCN([C@@H](C)C(=O)NCCCCCC)S(=O)(=O)c2ccccc21	10	11	-16	·	32	-15
COc1ccc(/C=C(\C#N)c2n[nH]c(Cn3cncn3)n2)cc1	7	0	-18	20*	24	-15
COc1ccc(CNc2ccc([N+](=O)[O-])cc2C)cc1	29	-2	10	-7	5	38*
OC(c1cc(-c2cccc(Cl)c2)nc2ccccc12)C1CCCCN1 (centres undefined)	44	29	·	·	·	·
c1ccc(CCN2CCN(c3ncnc4c3cnn4-c3ccccc3)CC2)cc1	32	41*	-21	-14	12	-16
Cc1cc(NC(=O)c2cc(-c3ccccc3C)nc3ccccc23)no1	10	2	-35	-11	20	-20
O=C(N/N=C/c1ccc(-c2ccc([N+](=O)[O-])cc2)o1)C(O)c1ccccc1 (centres undefined)	-6	4	-17	-15	18	-12
COc1cc(NC(=O)COc2cccc3c2OC(C)(C)C3)cc(OC)c1OC	59*	13	26	·	24	7
COc1ccccc1/C=N/NC(=O)c1cc2c(ccc3ccccc32)o1	16	1	-1	-15	65*	-18
COc1cc(OC)cc(C(=O)Nc2ccc(N3CCOCC3)cc2N2CCOCC2)c1	-8	1	-1	·	-3	-5
Cc1nc2cc(-c3cccc(F)c3)nn2c(C)c1CCC(=O)NC(C)c1ccc2c(c1)OCCO2 (centres undefined)	20	-1	9	-9	49*	-25
O=C(NN1C(=O)/C(=C\c2ccc(O)c([N+](=O)[O-])c2)SC1=S)c1ccccc1Cl	-30	1	-19	-4	64*	-7
